The full list was thinned out, with hits kept by preference.
Insulin prom act: TRM-6 insulin promoter activation. TRM-6 cells (human fetal islet line), insulin promoter eGFP reporter, imaging; plate-scaled: unstimulated 0, stimulated control 100. activation, % at 2 µM. 0.81% of 130,000 active. AID 1296;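 active = activation at 2 µM above a set limit, confirmed on inspection of the cell images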;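 also: share of cells whose green reporter signal exceeds an intensity cutoff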
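Test system: TRM-6 insulin promoter–eGFP reporter cells / Quantity: 1,000 cells per well / Reagent: tamoxifen inducer, 0.75 µM, in seeding medium / Compound dosing: 2 µM final, single concentration / Schedule: overnight tamoxifen, then two-day compound incubation at 37 °C / Measured by: automated fluorescence imaging of paraformaldehyde-fixed, Hoechst-counterstained cells, green channel / Read-out: percent activation from GFP-positive cell fraction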
Starred values were filed as active, the others as inactive.

SMILES	Insulin prom act
CCOCCCNC(=O)C(NC(=O)C1CCC(=O)N1)c1ccc(C)cc1 (configuration not stated)	-7.1
COCCN(C(=O)C1CC1)c1nnc(-c2cccc(C)c2)s1	181.8*
COc1ccc(NS(=O)(=O)c2cccc(-c3n[nH]c(=S)n3Cc3ccccc3)c2)cc1	116.7
Cc1c(NC(=O)CN2CCN(c3ccc(F)cc3)CC2)c(=O)n(-c2ccccc2)n1C	0.0
Cc1nnc(SCC(=O)NCc2ccco2)n1Cc1ccccc1	6.9
CC(C)CC(NC(=O)c1ccccc1NC(=O)c1ccccc1)C(=O)O (configuration not stated)	-5.9
N#Cc1c(N)nc2c(c1-c1ccncc1)CCCCCC2	450.0*
O=C(Nc1ccccn1)c1ccc(S(=O)(=O)c2ccc(Cl)cc2)cc1	-2.6
CCCCOC(=O)CNc1n[nH]c(=S)[nH]c1=O	0.0
Cc1cc(C)n(CC(O)Cn2c3ccc(Br)cc3c3cc(Br)ccc32)c(=O)n1 (configuration not stated)	77.1*
CC(=O)Nc1cccc(NC(=O)C2CC(=O)N(c3ccc(C)cc3)C2)c1 (configuration not stated)	-2.8
CCOc1cc(CNCCO)cc(Br)c1OCc1ccc(Cl)cc1Cl	8.3
COc1ccccc1OCC(=O)Nc1ccc(N2CCCCC2)cc1	-9.1
CC1CCN(C(=O)C2CCN(CC(C)c3ccccc3)CC2)CC1 (configuration not stated)	368.4
CSc1nc2sc3c(c2c(=O)[nH]1)CCC3	0.0
CN(C(=O)COC(=O)c1ccccc1SCC(=O)NC1CCCCCCC1)C1CCS(=O)(=O)C1 (configuration not stated)	-5.9
COc1ccc(/C=C2\CC/C(=C\c3ccc(OC)c(OC)c3)C2=O)cc1OC	-8.3
Cc1ccccc1OCCOc1ccccc1C=C(C#N)C#N	120.7
COc1ccc(N2C(=O)CC(N3CCOCC3)C2=O)cc1 (configuration not stated)	0.0
CN(C)S(=O)(=O)c1ccc(C(=O)NNC(=O)C2COc3ccccc3O2)cc1 (configuration not stated)	2.9
Cc1ccc(C)c(NC(=O)Cn2nc([N+](=O)[O-])c(Br)c2C)c1	0.0
COc1ccc(C2(C(=O)NCc3ccco3)CCCC2)cc1OC	-2.7
NC(=O)CSc1nc2ccccc2n1-c1ccccc1	341.9
COc1ccc(NC2=C(C(C)=O)C(c3ccc(OC)cc3)C(C(C)=O)C(C)(O)C2)cc1 (configuration not stated)	316.7*
Cc1ccnc(SCC(=O)N2CCc3ccccc3C2)n1	0.0
SMILES	Insulin prom act
COC(=O)C1=C(C)N(CCCC(=O)O)C(=O)NC1c1cccs1 (configuration not stated)	295.0*
Cn1c(CNC(=O)c2ccc(F)cc2)nc2ccccc21	0.0
COCCNC(=O)Cn1c(=O)n(CCCCCC(=O)NCc2ccc3c(c2)OCO3)c(=O)c2sccc21	-72.2
C=CCc1cccc(/C=N/NC(=O)CCC(=O)Nc2ccc(C)cc2)c1O	0.0
O=C(CCC(=O)OCCCC(F)(F)C(F)(F)F)Nc1ccccc1	-9.4
CC(C)c1ccc(-c2c(C#N)c(N)nc3c2CCCCC3)cc1	-7.1
Cc1nnc2c(-c3ccccc3)nc3ccccc3n12	9.1
COCCn1c(-c2ccc(OC)cc2)cnc1SCC(=O)Nc1cccc2ccccc12	2.3
CCC(CO)NC1=CC(=O)CCC1 (configuration not stated)	0.0
Cc1cc(C)c(NC(=O)C2CCN(c3cnccn3)CC2)c(C)c1	481.3*
CCOC(=O)/C(C#N)=C1/C=CN(Cc2ccccc2)C=N1	-6.1
COc1cc(CCC(=O)Nc2cc(Cl)ccc2N2CCN(C)CC2)cc(OC)c1OC	5.7
Clc1ccccc1Cn1nnc(-c2cccs2)n1	569.2*
CCOC(=O)COc1cc(=O)n(CC)c2ccccc12	-4.2
COc1ccc2[nH]c(=O)c(CN(C(C)=O)c3cccc(C)c3)cc2c1	-90.9
COc1ccc(NC2CC(=O)N(c3cccc(C)c3)C2=O)cc1 (configuration not stated)	600.0*
O=C(N/N=C/c1ccc([N+](=O)[O-])o1)C1CC1	-5.6
CCOC(=O)c1cnc(N2CCN(C(=O)OCC)CC2)[nH]c1=O	0.0
Cn1c(=O)c(-c2ccccc2)nc2ccccc21	327.9
CC[n+]1c(/C=C/N(C)c2ccccc2)oc2ccc(F)cc21	5.7
O=C(c1ccc(NS(=O)(=O)c2cccs2)cc1)N1CCCCC1	-3.2
O=C(NC(=O)c1ccncc1)NC(c1ccccc1)c1ccccc1	-8.1
O=C(/C=C/c1ccc(OCCCF)cc1)NCc1ccc(Cl)cc1	222.6*
Cn1c(SCCOc2ccccc2Cl)nnc1-c1ccncc1	538.5*
CCOC(=O)c1c(C)c(C(=O)NCc2cccnc2)c(C)n1CC	-9.4
SMILES	Insulin prom act
Cc1nn(C)cc1C(C(=O)NC1CCCCC1)N(C(=O)Cc1cccs1)c1ccc(C(C)C)cc1 (configuration not stated)	200.0*
CCOc1ccc(CO/N=C/c2c(C)[nH]c(=O)[nH]c2=O)cc1	0.0
COc1ccc(C2Nc3ccccc3C(=O)N2c2ccc(C)cc2)cc1Cn1nc(C)c([N+](=O)[O-])c1C (configuration not stated)	129.0*
CCCCC(=O)Nc1ccc(NC(=O)C2CC2)nc1	8.1
CCOc1ccccc1-n1c(SCC(N)=O)nnc1-c1ccccc1	154.5*
CCSc1nnc(NC(=O)c2ccccn2)s1	177.8
CC(C)N(C(=O)C(F)(F)F)C(C(=O)NC1CCCCC1)c1ccncc1 (configuration not stated)	7.7
O=C(Nc1cccc(S(=O)(=O)N2CCOCC2)c1)[C@@H]1CCCN1S(=O)(=O)c1ccc(Cl)cc1	103.2
COc1cc(/C=C(\C#N)c2ccccn2)ccc1OCC(=O)Nc1cccc(C(F)(F)F)c1	280.0*
COc1cc(NC(=O)CSCC(=O)Nc2cccc(C(F)(F)F)c2)c(Cl)cc1Cl	-8.8
COc1ccc(NS(=O)(=O)c2ccc(N/N=C(\C)c3ccncc3)c([N+](=O)[O-])c2)cc1	3.3
CCCN1CCC(N(C)CCc2ccc(OC)c(OC)c2)CC1	127.3*
Cc1cc2cc(CN(C(=O)C3CC3)C3CCCC3)c3nnnn3c2cc1C	7.4
O=C1N(Cc2cccc(Cl)c2)C[C@@H]2C[C@@H](c3ccco3)N3CCC[C@@]123	683.3*
COc1c(Cl)cc(Cl)cc1C(=O)n1nc(C)cc1C	218.8
O=C(CCC1CCCCC1)NNC(=O)c1cnccn1	2.8
COc1ccc(/C=C(\C#N)C(=O)Nc2cc(S(=O)(=O)N3CCCCC3)ccc2N2CCCCC2)cc1	9.7
CC(=O)Nc1ccc(NC(=O)C(Cc2ccccc2)NC(=O)C2CCCCC2)cc1 (configuration not stated)	-64.3
Cc1sc2nc(COC(=O)c3cccc(S(=O)(=O)N(C)c4ccccc4)c3)[nH]c(=O)c2c1C	164.7
O=C(CCCN1C(=O)c2ccccc2C1=O)Nc1cccnc1	-9.5
Cc1ccccc1NC(=O)CCC(=O)OCC(=O)c1ccc(-c2ccccc2)cc1	8.9
Cc1ccccc1OCc1n[nH]c(=S)n1Cc1ccccc1	0.0
COC(=O)c1sccc1NC(=O)CN(C)NS(=O)(=O)c1ccc(F)cc1	3.6
COc1ccc(C(=O)N2CCCC(CCC(=O)NCc3ccc(F)c(F)c3)C2)o1 (configuration not stated)	133.3

Screens: PubChem, Columbia University Molecular Screening Center
